OX1R antag-1: OX1R (HCRTR1) antagonists, primary screen, fluorescence, CHO/OX1R cells, Fluo-8 calcium, orexin A. AID 434989, 2010. inhibition, % at 5 µM. Fluo-8 calcium fluorescence. 0.43% of 330,000 active;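 active = inhibition above its plate's threshold, mean inhibition of all tested compounds on the plate plus 3 SD, cut at about 37% in these data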;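 note: 0% = orexin A challenge wells and 100% = SB-334867-A antagonist wells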
Target sequence (O43613 whole entry, looked up): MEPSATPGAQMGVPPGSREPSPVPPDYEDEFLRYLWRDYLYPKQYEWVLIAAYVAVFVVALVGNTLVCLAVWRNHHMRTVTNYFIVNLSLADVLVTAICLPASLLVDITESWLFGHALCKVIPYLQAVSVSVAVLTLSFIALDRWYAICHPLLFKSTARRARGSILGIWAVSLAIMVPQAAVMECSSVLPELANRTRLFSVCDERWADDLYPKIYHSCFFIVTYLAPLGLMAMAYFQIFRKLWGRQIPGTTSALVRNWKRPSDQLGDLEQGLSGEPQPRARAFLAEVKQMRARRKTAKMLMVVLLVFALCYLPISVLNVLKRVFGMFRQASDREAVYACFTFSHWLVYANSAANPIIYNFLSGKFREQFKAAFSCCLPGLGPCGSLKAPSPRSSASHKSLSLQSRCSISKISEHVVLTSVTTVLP
GPR7 antag: GPR7 receptor antagonists, primary screen, cell-based, fluorescence, single concentration; Neuropeptides B/W receptor type 1 (Homo sapiens), P48145; GPR7-expressing cells, fluorescence antagonist assay; inhibition, % at 4.4 µM; 1.1% of 290,000 active; AID 1861, 2009; in the data active = inhibition above about 16%, passing the limit was not always enough;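 note: cells stimulated with the agonist NPW; 0% = agonist with vehicle and 100% = vehicle without agonist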
GalR3 antagonist: GalR3 antagonists in HEK293 cells, primary screen, cell-based, fluorescence readout | AID 651719, 2012 | HEK293 GalR3-CNG cAMP membrane potential fluorescence; galR3 body fused to GalR1 C-terminus | 0.44% of 360,000 active | inhibition, % at 3 µM | Galanin receptor type 3 (Homo sapiens), O60755;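 active = inhibition above the screen-wide average plus 3 SD, cut at about 13% in these data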;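 note: forskolin and galanin both at EC90 stimulate the cells; cAMP rise reported by CNG channel membrane potential dye signal; 0% = forskolin plus galanin with DMSO and 100% = forskolin alone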
Target sequence (O60755 1-299 limits assumed): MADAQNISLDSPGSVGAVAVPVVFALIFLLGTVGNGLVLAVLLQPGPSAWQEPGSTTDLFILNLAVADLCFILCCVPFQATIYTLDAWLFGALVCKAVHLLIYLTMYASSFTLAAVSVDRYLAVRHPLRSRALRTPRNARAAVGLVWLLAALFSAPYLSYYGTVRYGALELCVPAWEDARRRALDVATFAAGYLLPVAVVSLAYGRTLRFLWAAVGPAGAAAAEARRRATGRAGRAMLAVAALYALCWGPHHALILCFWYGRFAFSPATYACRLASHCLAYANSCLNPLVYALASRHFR
CHO parental Ca: ATP-evoked calcium signal inhibitors, parental CHO, primary screen, counter-screen for OX1R antagonist project, cell-based, fluorescence, Fluo-8 calcium dye; parental CHO-K1, ATP-induced calcium, Fluo-8 fluorescence; inhibition, % at 5.6 µM; 0.63% of 330,000 active; AID 463079, 2010;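 active = inhibition above that plate's mean sample inhibition plus 3 SD, cut at about 26% in these data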;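 note: 0% = ATP-challenged DMSO wells and 100% = DMSO wells without ATP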
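Test system: parental CHO cells; detection: calcium-sensitive Fluo-8 fluorescence; evaluation: percent inhibition of calcium signal; also added: ATP as calcium-mobilizing challenge; repeats: one well per compound; control set: ATP-challenged DMSO wells low, unchallenged DMSO wells high; compound: single nominal dose of 5.6 µM per compound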
OX1R antag-2: antagonists of human orexin 1 receptor (OX1R); Orexin/Hypocretin receptor type 1 (Homo sapiens), O43613; OX1R-expressing cells, FRET antagonist read-out; inhibition, % at 6.6 µM; 1.8% of 330,000 active; in the data active = inhibition mostly above about 38%, no sharp cut-off; inactive = mostly below about 40%;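 note: 0% = agonist challenge alone and 100% = reference antagonist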
Active calls of the source: *; nt = no result given. Hits are enriched below; roughly 3.1% of the tested compounds scored in any of these assays.

SMILES | OX1R antag-1 | GPR7 antag | GalR3 antagonist | CHO parental Ca | OX1R antag-2
S=C(NCCC(c1ccccc1)c1ccccc1)Nc1cccc(Cl)c1 | 26.6 | -4.3 | -4.0 | 5.8 | 68.4
CCOC(=O)c1c(NC(=O)C(C)N2CCN(C(=O)c3ccco3)CC2)sc2c1CCCC2 (stereo not drawn) | 65.8* | -2.9 | -3.4 | 59.8* | 2.2
O=C(COc1ccccc1)Nc1cccc(-c2nnc(-c3ccccc3)o2)c1 | -7.9 | nt | -3.2 | -6.5 | 61.7
CN(C)c1ncc(S(=O)(=O)c2ccccc2)c(-c2ccc(Cl)cc2Cl)n1 | -13.4 | -7.7 | -3.7 | 4.4 | 53.1*
CSc1cccc(NC(=S)N(Cc2ccc(C)cc2)Cc2cccnc2)c1 | 14.4 | -19.5 | -6.0 | 46.1* | 31.4
COc1ccc(OC)c(C(c2nnnn2C2CCCC2)N2CCN(c3ccc(F)cc3)CC2)c1 (stereo not drawn) | -17.1 | 18.1* | -3.1 | -13.9 | 6.0
COc1ccccc1Cc1c(-c2ccc(C)cc2)nc2ccc(C)cn12 | nt | nt | -6.7 | nt | nt
CCn1c2ccccc2c2cc(/C=N/NC(=O)c3ccccc3C)ccc21 | -28.3 | -0.2 | -2.0 | -23.3 | 21.1
O=C(NC1CCCCC1)c1ccc2c(c1)S(=O)(=O)c1ccccc1C2=O | -26.0 | nt | -1.1 | -26.1 | 59.3
CC(C)NC[C@H](O)c1ccc(O)c(O)c1 | -1.9 | nt | -7.3 | -6.3 | 15.7
CC(C)C(NS(=O)(=O)c1cccc2nsnc12)C(=O)NCc1ccco1 (stereo not drawn) | -34.0 | -15.3 | -0.8 | 8.7 | 31.5
COC(=O)c1ccc(NC(=S)NCCc2ccccc2)cc1 | 14.5 | 4.8 | -4.6 | 6.8 | 13.8
CCc1cccc(CC)c1NC(=O)Cn1c(-c2ccccc2Cl)nc2ccccc21 | 1.9 | 18.5* | -0.9 | -19.0 | 13.9
COCCN(CC(=O)Nc1ccccc1C(F)(F)F)C(=O)/C=C/c1ccc2ccccc2n1 | 30.1 | nt | 3.7 | -15.5 | 53.3*
[O-][n+]1ccccc1C(O)CSc1ccccc1 (stereo not drawn) | nt | nt | -5.9 | nt | nt
CCc1ccc(CNC(=O)c2cc3c(C)nc4ccccc4c3o2)cc1 | -7.4 | 1.1 | nt | 45.9* | 79.3*
Cc1ccc(S(=O)(=O)N2CCN(C(=O)N3CCCCC3)CC2)c(C)c1 | nt | nt | -3.4 | nt | nt
N#C/C(=N/Nc1ccc(OC(F)(F)F)cc1)C(N)=S | 40.5* | 8.2 | -5.1 | 20.4 | 53.9*
CC(=O)OC1CCC2C3CCc4cc(OP(=O)(N5CC5)N5CC5)ccc4C3CCC12C (stereo not drawn) | nt | nt | -2.4 | nt | nt
CC(C)N(C(=O)Cn1c(-c2ccccc2Cl)nc2ccccc21)c1ccccc1 | -15.1 | 8.9 | 4.8 | -16.7 | 23.7
CN(C)S(=O)(=O)c1cccc(N=C2SCCN2Cc2ccccc2)c1 | -0.8 | -15.3 | -4.5 | 40.0* | 30.4
Cc1occc1-c1nnc(SCC(=O)Nc2nc(C(C)(C)C)cs2)o1 | 13.1 | 1.7 | -7.5 | 36.1* | 25.0
O=C(CSc1ccc(-c2ccccc2)nn1)N1CCOCC1 | -3.5 | -14.2 | -4.8 | -13.7 | 48.6*
Cc1cc(Oc2ccc3ccccc3c2)nc(SCC(=O)c2ccccc2)n1 | -22.7 | 32.3* | -7.6 | -4.5 | 33.4
CCn1cc(/C=C/c2cc[n+](C)cc2)c2ccccc21 | -17.8 | 16.4 | -11.9 | -4.2 | 45.1*
SMILES | OX1R antag-1 | GPR7 antag | GalR3 antagonist | CHO parental Ca | OX1R antag-2
COCCNC(=O)c1cc2c(=O)n3cccc(C)c3nc2n(Cc2ccncc2)c1=N | -20.8 | -16.4 | -3.4 | -8.8 | 49.3*
O=C(CNc1ccccc1)N/N=C/c1ccc([N+](=O)[O-])o1 | -5.8 | 4.8 | -3.5 | -5.5 | 51.1*
CC(C)NC(=O)N(C)C[C@H]1OCc2cnnn2CCCC(=O)N([C@H](C)CO)C[C@H]1C | nt | nt | -6.0 | nt | nt
O=C(NC(=S)Nc1ccccn1)c1ccc([N+](=O)[O-])cc1 | 2.5 | -2.9 | 4.6 | -7.2 | 27.1
COc1ccc(C(=O)c2c(-c3ccc(OC)cc3)oc3ccccc23)cc1 | -35.1 | nt | 2.9 | -22.8 | 15.8
O=C(O)c1ccccc1NS(=O)(=O)c1cccc(C(F)(F)F)c1 | -14.1 | 1.5 | -4.9 | -10.3 | 5.1
O=C(COc1ccc(Br)cc1)Nc1ccncc1 | 18.5 | 2.0 | -0.9 | 10.3 | 21.9
CSc1ccc(S(=O)(=O)NCC(=O)OC(C)C(=O)NCc2ccccc2)cc1[N+](=O)[O-] (stereo not drawn) | -20.2 | nt | -7.4 | 9.2 | 66.9*
O=C(NN=C1CCCCCCC1)c1ccc2ccccc2n1 | -1.9 | 0.4 | 3.0 | -17.8 | 56.3*
O=C(Nc1ccc(Cl)cn1)C1CCCN1S(=O)(=O)c1cccc2ccccc12 (stereo not drawn) | 2.5 | -6.0 | -5.4 | -9.8 | 63.6*
O=C(Cc1csc(NC(=O)Nc2ccc(Cl)cc2)n1)NC1CCCC1 | 14.2 | nt | -4.8 | 34.9* | 16.0
C#CCOCCOCCOCCNc1nc(N2CCN(C(=O)CCCCCCCCCCNC(=O)[C@H](CCCCN)n3cc(CCO)nn3)CC2)nc(N2CCN(C(=O)CCCCCCCCCCNC(=O)[C@H](CCCCN)n3cc(C[C@@H](C)CC)nn3)CC2)n1 | 8.1 | nt | nt | 53.6* | 5.0
CCN(CC)S(=O)(=O)c1ccc(Cl)c(C(=O)Nc2ccc(Cl)cc2[N+](=O)[O-])c1 | 13.0 | -10.9 | -0.5 | 49.8* | 36.4
COc1cccc(C(=O)Nc2cc(C)c3c(=O)oc4ccccc4c3n2)c1 | -27.9 | nt | 1.5 | -18.0 | 44.8*
CC(=O)OCCn1c(=O)c2cc3c(=O)n(CCOC(C)=O)c(=O)c3cc2c1=O | -7.0 | -0.7 | 6.3 | 2.4 | 67.9*
Cc1cccc(CN2CCN(c3nc4nonc4nc3NC3CC3)CC2)c1 | -22.9 | -6.1 | -1.1 | -26.5 | 38.2
O=C(COC(=O)c1ccc([N+](=O)[O-])s1)NCCc1ccccc1 | -9.8 | nt | nt | -12.1 | 27.2*
Cc1ccc(NC(=O)COC(=O)CCc2c[nH]c3ccccc23)c(C)c1 | -2.5 | nt | -3.7 | -5.0 | 2.9
O=C1c2ccccc2-c2nc3ccccc3cc21 | -2.9 | -1.4 | -8.8 | -2.9 | 58.5*
COC(=O)[C@]12C[C@H](CC(=O)NCC3CCCCC3)C(=O)N(Cc3ccccc3)C1=C[C@H](C(C)(C)C)O[C@@H]2C | nt | nt | -6.2 | nt | nt
CC1CN(C(=O)CCC(=O)N2CCN(c3ccccn3)CC2)c2ccccc2O1 (stereo not drawn) | -25.3 | -3.5 | nt | -11.9 | 0.5
O=C(O)[C@H](Cc1ccccc1)NC(=O)[C@H]1O[C@@H](n2ccc(=O)[nH]c2=O)[C@H](O)[C@@H]1O | nt | nt | -6.2 | nt | nt
CCn1nc([N+](=O)[O-])c(C(C#N)c2nc3cc(C(F)(F)F)ccc3s2)c(Cl)c1=O (stereo not drawn) | -2.3 | -8.0 | -8.1 | -9.6 | 62.0*
Cc1cc(NC(=O)c2ccc(Cl)cc2)c(C)cc1O | -4.8 | -4.0 | 0.0 | -9.2 | 11.4
O=C(O)c1ccc(NC2=C/C(=N/S(=O)(=O)c3cccs3)c3ccccc3C2=O)cc1 | nt | nt | -4.5 | nt | nt
CCOC(=O)C1=C(COC(=O)c2ccc([N+](=O)[O-])s2)NC(=O)NC1C (stereo not drawn) | -18.2 | nt | -1.2 | 0.2 | 36.7*
O=C(c1ccc(CSc2nc3ccncc3[nH]2)cc1)N1CCN(c2cccc(Cl)c2)CC1 | 22.4 | -1.7 | nt | 72.6* | 33.6*
COc1cccc(CNC(=O)c2ccc(OCC(=O)N3CCOCC3)c(OC)c2)c1 | -36.8 | nt | -0.4 | -10.2 | 17.5
O=C(CN1C(=O)c2ccc([N+](=O)[O-])cc2C1=O)NC1CCS(=O)(=O)C1 (stereo not drawn) | -6.1 | nt | -1.3 | 3.5 | 55.6*
COc1ccc(C2CC(=O)c3c([nH]c(C(=O)OC(C)C)c3C)C2)cc1OC (stereo not drawn) | -15.7 | 6.5 | 0.0 | -4.6 | 22.9

Source: PubChem BioAssay
